Source: PubChem
PostGolgi yeast = growth inhibition of a yeast mutant, post-Golgi transport screen | post-Golgi transport phenotypic cell assay | inhibition, % at 10 µM | 0.9% of 98,000 active;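 also: yeast cells grown in 1536-well plates; yeast grown about 18 h at 30C before absorbance read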
Her2 expr inh = inhibitors of human Her2 kinase expression | P04626 | SKBR-3 HER2 protein level, AlphaScreen, 18-24 h; hits give low values | HER2 level % of control, % at 10 µM | 0.69% of 65,000 active | AID 645;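 active = HER2 level under 5% of the carrier-only control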;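 also: lower value means stronger loss of Her2 protein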
Target sequence (P04626 whole entry, looked up): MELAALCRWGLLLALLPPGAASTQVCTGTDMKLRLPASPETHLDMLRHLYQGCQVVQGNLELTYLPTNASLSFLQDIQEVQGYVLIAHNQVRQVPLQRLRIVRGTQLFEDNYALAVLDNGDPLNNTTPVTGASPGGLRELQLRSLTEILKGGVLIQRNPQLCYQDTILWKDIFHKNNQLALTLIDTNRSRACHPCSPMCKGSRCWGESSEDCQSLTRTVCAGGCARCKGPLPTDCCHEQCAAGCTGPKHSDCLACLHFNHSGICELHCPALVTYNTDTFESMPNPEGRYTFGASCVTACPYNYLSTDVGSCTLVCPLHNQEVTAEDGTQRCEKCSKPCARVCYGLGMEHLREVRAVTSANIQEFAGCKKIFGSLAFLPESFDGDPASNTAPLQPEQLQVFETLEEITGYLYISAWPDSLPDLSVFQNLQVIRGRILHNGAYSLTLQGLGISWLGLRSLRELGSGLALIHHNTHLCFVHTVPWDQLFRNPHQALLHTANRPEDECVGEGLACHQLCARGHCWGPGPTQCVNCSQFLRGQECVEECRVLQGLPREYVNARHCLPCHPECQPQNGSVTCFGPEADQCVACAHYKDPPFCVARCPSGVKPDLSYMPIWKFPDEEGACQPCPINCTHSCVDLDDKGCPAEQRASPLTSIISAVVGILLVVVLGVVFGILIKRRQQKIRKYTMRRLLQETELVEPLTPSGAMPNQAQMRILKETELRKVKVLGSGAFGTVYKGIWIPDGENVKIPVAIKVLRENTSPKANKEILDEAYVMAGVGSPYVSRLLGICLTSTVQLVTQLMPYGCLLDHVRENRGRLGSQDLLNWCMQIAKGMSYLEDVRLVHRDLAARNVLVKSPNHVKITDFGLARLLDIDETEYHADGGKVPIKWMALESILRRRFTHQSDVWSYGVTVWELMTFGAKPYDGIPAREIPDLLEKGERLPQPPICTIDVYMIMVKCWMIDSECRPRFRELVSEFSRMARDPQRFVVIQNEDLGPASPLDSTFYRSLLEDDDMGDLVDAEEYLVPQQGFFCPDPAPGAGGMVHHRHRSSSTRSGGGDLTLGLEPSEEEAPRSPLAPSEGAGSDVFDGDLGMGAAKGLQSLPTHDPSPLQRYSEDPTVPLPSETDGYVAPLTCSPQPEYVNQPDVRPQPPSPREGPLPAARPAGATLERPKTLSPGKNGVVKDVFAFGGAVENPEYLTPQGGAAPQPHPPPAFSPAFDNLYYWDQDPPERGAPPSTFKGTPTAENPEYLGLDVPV
Ecoli tolC = growth inhibitors of E. coli BW25113 tolC mutant. 2.2% of 65,000 active. OD615. growth inhibition, % at 10 µM (by protocol);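 active = growth inhibition at or above a cutoff equal to the mean over every tested compound plus 3 SD, cut at about 60% in these data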;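 also: growth measured after 20 h incubation at 37 °C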
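Assay system: tolC-deleted E. coli BW25113. Medium: kanamycin-containing LB broth (50 µg/mL). Dosing: 10 µM final, single dose. Timing: bacterial growth with compound for 20 h at 37 °C. Detection: A615 absorbance measurement. Read-out basis: growth inhibition in percent.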
PostGolgi ctrl = growth of the yeast control strain, post-Golgi counter-screen. efflux-deficient yeast background strain, growth absorbance A615, 16 h. inhibition, % at 10 µM. 5% of 98,000 active
Ecoli WT expand = blocks growth of wild type E. coli BW25113 | OD600 absorbance | 0.15% of 98,000 active | growth inhibition, % at 100 µM;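 active = growth inhibition above about 50% at one test dose, limit read from the data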;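 also: growth measured after 20 h incubation at 37 °C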
Each line names hits and unclear results; the compound was inactive in the other large screens. The list is not random: actives were taken first. Their share in the collection is about 6.6%. Rule as the data show it, unless noted: active = inhibition above about 30%; inactive = the rest.

CCC(C)(C)n1nnnc1C(c1cc2ccc(C)cc2[nH]c1=O)N(Cc1cccnc1)Cc1ccco1 (configuration not stated)	Ecoli tolC 71
Cc1nc2ccccc2c(=O)n1NC(=O)Cc1ccc(Br)cc1	none (no result: Her2 expr inh, Ecoli tolC)
CCCc1ccc(OCC(O)CN2CCN(c3ccccc3)CC2)cc1 (configuration not stated)	PostGolgi yeast 72, PostGolgi ctrl 85
COc1ccc(-c2[nH]ncc2-c2cnc(C)s2)c(O)c1	none
O=C(NC(NNc1ccc([N+](=O)[O-])cc1)(C(F)(F)F)C(F)(F)F)c1ccccc1Cl	PostGolgi ctrl 44 (no result: Her2 expr inh, Ecoli tolC)
CC1=C(C)[N+](=O)C2(O)CCCCC2(C)N1[O-] (configuration not stated)	none (no result: Her2 expr inh, Ecoli tolC)
O=C(C1CCCN(S(=O)(=O)c2cccc3nonc23)C1)N1CCC(Cc2ccccc2)CC1 (configuration not stated)	none
O=S(=O)(c1ccc2c(c1)C(=NO)c1cc(S(=O)(=O)N3CCCCC3)ccc1-2)N1CCCCC1	Her2 expr inh -21.8
N#CCSc1nc(N)c(C#N)c(C2CCCCC2)c1C#N	PostGolgi ctrl 51
CCSCC1COC(c2cccn2Cc2ccc(C)cc2)=N1 (configuration not stated)	Ecoli tolC 61.3
Cc1scc(C(=O)NNC(=S)NCC2CCCO2)c1C (configuration not stated)	none (no result: Her2 expr inh, Ecoli tolC)
COc1ccc(NC(=O)c2cc3c(=O)n(C)c4ccccc4c3n2C)cc1OC	Ecoli tolC 75.2
Cc1csc(N2CCc3ccccc32)n1	PostGolgi ctrl 31
CCCSc1nc(NCc2ccco2)c2c3c(sc2n1)COC(C)(C)C3	PostGolgi ctrl 47 (no result: Her2 expr inh, Ecoli tolC)
CC(=O)c1cnc(Nc2nc(C)c3cccc(C)c3n2)nc1C	none (no result: PostGolgi yeast, PostGolgi ctrl, Ecoli WT expand)
CCOC(=O)CNC(=O)c1sc(NC(=O)c2cccc(F)c2)nc1C	PostGolgi ctrl 34.7 (no result: Her2 expr inh, Ecoli tolC)
Cn1c(NCc2ccco2)nc2c1c(=O)n(Cc1ccc(Br)cc1)c(=O)n2C	PostGolgi ctrl 32
OC(COCc1ccccc1)CN1CCN(c2ccccc2)CC1 (configuration not stated)	none
O=C(O)CC1NC(=O)N(c2ccc(Cl)cc2)C1=O (configuration not stated)	none
CCC1(CC)C(=O)NC(=O)NC1=NCCc1c[nH]c2ccccc12	none
CCOC(=O)c1c(C)[nH]c2c1cc(O)c1ccccc12	none (no result: Her2 expr inh, Ecoli tolC)
O=C(Nc1nc(-c2ccccn2)cs1)c1ncc(Cl)c(Cl)c1Cl	PostGolgi yeast 82, PostGolgi ctrl 39 (no result: Her2 expr inh, Ecoli tolC)
CCC(C)(C)NC(=O)C(OC(=O)c1cc2sccc2n1C)c1ccc(OC)cc1 (configuration not stated)	none
CCOC(=O)C(NC(C)=O)(Nc1ccc(S(=O)(=O)Nc2cc(C)nc(C)n2)cc1)C(F)(F)F (configuration not stated)	none
COc1ccccc1NC(=O)Nc1ccnn1Cc1cccs1	none
CSc1nnc2c3c4c(sc3c(=O)n(-c3ccccc3)n12)CC(C)(C)OC4	none
C=C(C)COc1ccc(-c2nc(N)nc(C)c2Oc2ccccc2OC)c(O)c1	none
Cc1n[nH]c(C)c1C(=O)CC1(O)C(=O)N(CCc2ccccc2)c2ccc(Br)cc21 (configuration not stated)	none (no result: Her2 expr inh, Ecoli tolC)
N#Cc1c(C(F)(F)F)cc(-c2ccc(Cl)c(Cl)c2)nc1SCCN1CCOCC1	none (no result: Her2 expr inh, Ecoli tolC)
COc1ccccc1Cn1c(-c2ccccc2OC)nc2ccccc21	PostGolgi ctrl 48 (no result: Her2 expr inh, Ecoli tolC)
O=C(Nc1nccs1)c1ccc(Cl)s1	none
CC1CN(C2CCN(S(=O)(=O)c3ccc4ccccc4c3)CC2)CC(C)O1 (configuration not stated)	PostGolgi yeast 82.6, PostGolgi ctrl 38.0
O=C(CS(=O)(=O)Cc1ccccc1)N1CCN(c2cccc(C(F)(F)F)c2)CC1	none
Cc1ccc(NC2=NC(c3ccco3)n3c(nc(C)cc3=O)N2)c(C)c1 (configuration not stated)	none (no result: PostGolgi yeast, PostGolgi ctrl, Ecoli WT expand)
O=C(CN(Cc1ccco1)C(=O)c1cccc(Cl)c1)Nc1c(Cl)cc(Cl)cc1Cl	none (no result: Her2 expr inh, Ecoli tolC)
COc1ccc(CCNc2c(C)c(C)nc3ncnn23)cc1	none
COc1cc(NC(=O)CN2C(=O)c3ccccc3S2(=O)=O)c(OC)cc1Cl	none
CCc1ccc(-c2cc(C(=O)N3N=C(C(F)F)CC3(O)C(F)F)c3ccccc3n2)cc1 (configuration not stated)	PostGolgi ctrl 37 (no result: Her2 expr inh, Ecoli tolC)
CCN1CCN(Cc2nc3c(c(=O)n(C)c(=O)n3C)n2Cc2ccc(Cl)cc2Cl)CC1	none (no result: PostGolgi yeast, PostGolgi ctrl, Ecoli WT expand)
CCN(CC)C(=O)c1sc(NC(=O)c2ccc(C)c([N+](=O)[O-])c2)c(C#N)c1C	none (no result: Her2 expr inh, Ecoli tolC)
Cc1ccc(S(=O)(=O)N2CCN(C3CCC(c4ccccc4)CC3)CC2)cc1 (configuration not stated)	PostGolgi yeast 88.8, PostGolgi ctrl 95.5 (no result: Her2 expr inh, Ecoli tolC)
CC12CC(NC(=O)N1CCc1ccccc1)c1cc(Cl)ccc1O2 (configuration not stated)	none
O=C(N/N=C\c1cc(Br)cs1)C1COc2ccccc2O1 (configuration not stated)	PostGolgi ctrl 37 (no result: Her2 expr inh, Ecoli tolC)
Cc1ccccc1CSCC(=O)N/N=C/c1cccs1	none (no result: Her2 expr inh, Ecoli tolC)
FC(F)(F)c1nc(N2CCCC2)ncc1-c1nnnn1-c1ccc(Cl)cc1	PostGolgi ctrl 58 (no result: Her2 expr inh, Ecoli tolC)
O=S(c1ccc2ccccc2c1)c1cnns1 (configuration not stated)	none (no result: Her2 expr inh, Ecoli tolC)
Oc1ccccc1C1=Nc2ncnn2C(c2ccccc2)C1 (configuration not stated)	none
Brc1ccc2c(c1)C(c1ccc(N3CCOCC3)cc1)=NNC(c1cccs1)=N2	none (no result: Her2 expr inh, Ecoli tolC)
COCCn1nnnc1C(c1ccc(C(F)(F)F)cc1)N1CCOCC1 (configuration not stated)	none (no result: Her2 expr inh, Ecoli tolC)
COc1cc(-c2nnc(-c3ccncc3)o2)ccc1OCc1ccccc1	none
O=C(CCCSc1nc2ccccc2[nH]1)N1CCN(c2ccc([N+](=O)[O-])cc2)CC1	PostGolgi ctrl 31.9 (no result: Her2 expr inh, Ecoli tolC)
CCOC(=O)c1c(-c2ccccc2)oc2ccc(OC(C)=O)cc12	PostGolgi ctrl 31.8 (no result: Her2 expr inh, Ecoli tolC)
CCCNC(=O)C(=O)NCCC1=CCCCC1	none (no result: Her2 expr inh, Ecoli tolC)
c1ccc(-c2nc(NCc3cccnc3)c3ccccc3n2)cc1	none (no result: Her2 expr inh, Ecoli tolC)
O=C(CN(Cc1ccco1)C(=O)c1ccccc1)Nc1ccc(Cl)c(Cl)c1	PostGolgi ctrl 39 (no result: Her2 expr inh, Ecoli tolC)
CCOc1c2ccc(C(=O)NCCCCc3ccccc3)cc2nn1CC	none (no result: Her2 expr inh, Ecoli tolC)
CCn1cc(C(=O)N2CCOCC2)c(=O)c2cc(S(=O)(=O)N(C)C3CCCCC3)ccc21	none
COc1ccc(-c2nnnn2CCc2ccccc2)cc1	none
CC(=O)N1CN(Cc2ccccn2)Cc2c1sc1c2CCCC1	PostGolgi ctrl 36
CC1CCCN(c2nc3c(c(=O)[nH]c(=O)n3C)n2Cc2ccccc2Cl)C1 (configuration not stated)	PostGolgi ctrl 34.0
Cc1onc(-c2ccccc2Cl)c1C(=O)N1CCc2ccccc21	PostGolgi ctrl 33.9
C=CCc1ccc(OCCCCN2CC(C)OC(C)C2)c(OC)c1 (configuration not stated)	PostGolgi yeast 96.6, PostGolgi ctrl 43.3 (no result: Her2 expr inh, Ecoli tolC)
CCOC(=O)N1CCN(C(=O)CSCC(=O)Nc2nc(-c3ccc(OC)cc3)cs2)CC1	PostGolgi ctrl 30
FC(F)Sc1ccc(NC(=S)NC2CCCCC2)cc1	none (no result: Her2 expr inh, Ecoli tolC)
Cc1nn(-c2ccccc2)c2[nH]c(=O)c(CNc3ccc(N4CCOCC4)cc3)cc12	none
O=C(Nc1nc(-c2ccccc2)ns1)c1cccs1	Ecoli tolC 64
COc1cccc(/C=N/NC(=O)c2cc(C34CC5CC(CC(C5)C3)C4)[nH]n2)c1	PostGolgi ctrl 66 (no result: Her2 expr inh, Ecoli tolC)
Cc1cccc(S(=O)(=O)Nc2nc3ccccc3nc2NCc2ccco2)c1	Ecoli tolC 75
COc1ccc(C(=O)C(CN2CCOCC2)c2ccccc2)cc1F (configuration not stated)	Ecoli tolC 78.2
Cc1ccc(OCC(=O)Nn2c(C)nc3ccccc3c2=O)c(C(C)C)c1	none (no result: Her2 expr inh, Ecoli tolC)
